Experimental data taken from ChEMBL document CHEMBL1152466, “Hepatitis B virus e antigen loss during adefovir dipivoxil therapy is associated with enhanced virus-specific CD4+ T-cell reactivity” (2008).
Active and inactive are the calls of the source.

What was measured:
PBMC [1] = experiment: Increase in HBV-specific IFN-gamma production in HBcAg-stimulated human PBMC assessed as INFgamma production index at 10 to 30 mg per day after 24 weeks by […]; format: functional
Summary of the method: (§1)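 PBMC at 3 × 10⁶/ml in RPMI with 10% human AB serum, cultured in quadruplicate for 6 days with or without rHBcAg (1 μg/ml). IFN-γ in cell-free supernatants (kept at −20°C) was measured by ELISA. Index = mean pg/ml IFN-γ of the four HBcAg-stimulated replicates divided by that of medium-only cultures, calculated at each protocol time point.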

Hepatitis B virus [2] = experiment: Antiviral activity against HBV infected in human assessed as reduction in serum viral DNA level at 10 to 30 mg per day after 48 weeks; format: functional
PBMC [3] = experiment: Increase in HBV-specific IL12p70 level in HBcAg-stimulated human PBMC at 10 to 30 mg per day by ELISA; format: functional, cell-based
PBMC [4] = experiment: Increase in HBV-specific IFN-gamma production in HBcAg-stimulated human PBMC assessed as INFgamma production index at 10 to 30 mg per day after 40 weeks by […]; format: functional; summary of the method: as §1
PBMC [5] = experiment: Increase in HBV-specific IFN-gamma production in HBcAg-stimulated human PBMC assessed as INFgamma production index at 10 to 30 mg per day after 4 weeks […]; format: functional; summary of the method: as §1
Homo sapiens [6] = species on record: Homo sapiens; experiment: Increase in HBV-specific IFN-gamma-producing CD4+ cell proliferation in patients with […] chronic hepatitis B assessed as [3H]thymidine incorporation by beta counting relative to baseline; format: functional
Summary of the method: (§2)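 Freshly isolated patient PBMC (density gradient) at 2 × 10⁶/ml in RPMI with 10% human AB serum. rHBcAg (1 μg/ml) was added to quadruplicate wells, with tetanus toxoid (0.5 μg/ml) and phytohemagglutinin (1 μg/ml) as controls. After 6 days, 0.5 μCi/well [³H]thymidine pulse and beta counting. Stimulation index = mean cpm antigen/medium. The positive cutoff was mean + 3 SD of 15–20 controls per center.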

PBMC [7] = experiment: Increase in HBV-specific IP10 in HBcAg-stimulated human PBMC at 10 to 30 mg per day by ELISA; format: functional, cell-based
Homo sapiens [8] = species on record: Homo sapiens; experiment: Serum IL10 level in human at baseline at 10 to 30 mg per day by cytometric bead array
PBMC [9] = experiment: Increase in HBV-specific IFN-gamma production in HBcAg-stimulated human PBMC assessed as INFgamma production index at 10 to 30 mg per day after 16 weeks […]; format: functional; summary of the method: as §1
Homo sapiens [10] = species on record: Homo sapiens; experiment: Increase in HBV-specific IFN-gamma-producing CD4+ cell proliferation in patients with […] chronic hepatitis B assessed as [3H]thymidine incorporation after 40 weeks by beta counting relative to baseline; format: functional, organism-based; summary of the method: as §2
PBMC [11] = experiment: Increase in HBV-specific IFN-gamma production in HBcAg-stimulated human PBMC assessed as INFgamma production index at 10 to 30 mg per day after 8 weeks by […]; format: functional; summary of the method: as §1
Homo sapiens [12] = species on record: Homo sapiens; experiment: Increase in HBV-specific IFN-gamma-producing CD4+ cell proliferation in patients with […] chronic hepatitis B assessed as [3H]thymidine incorporation after 16 weeks by beta counting relative to baseline; format: functional, organism-based; summary of the method: as §2
PBMC [13] = experiment: Increase in HBV-specific IL8 in HBcAg-stimulated human PBMC at 10 to 30 mg per day by ELISA; format: functional, cell-based
PBMC [14] = experiment: Increase in HBV-specific IL2 level in HBcAg-stimulated human PBMC at 10 to 30 mg per day by ELISA; format: functional, cell-based
Hepatitis B virus [15] = experiment: Antiviral activity against HBV infected patients assessed as ALT level at 10 to 30 mg per day after 48 weeks […]; format: functional
Homo sapiens [16] = species on record: Homo sapiens; experiment: Increase in HBV-specific IFN-gamma-producing CD4+ cell proliferation in patients with […] chronic hepatitis B assessed as [3H]thymidine incorporation after 48 weeks by beta counting relative to baseline; format: functional, organism-based; summary of the method: as §2
PBMC [17] = experiment: Increase in HBV-specific Fas ligand level in HBcAg-stimulated human PBMC at 10 to 30 mg per day by ELISA; format: functional, cell-based
PBMC [18] = experiment: Increase in HBV-specific IFN-gamma production in HBcAg-stimulated human PBMC assessed as INFgamma production index at 10 to 30 mg per day after 48 weeks by […]; format: functional; summary of the method: as §1
PBMC [19] = experiment: Increase in HBV-specific IL5 level in HBcAg-stimulated human PBMC at 10 to 30 mg per day by ELISA; format: functional, cell-based

In the case of CC(C)(C)C(=O)OCOP(=O)(COCCn1cnc2c(N)ncnc21)OCOC(=O)C(C)(C)C [ADEFOVIR DIPIVOXIL], the Activity (PBMC [1]) is reported as 26.3, the Activity (Hepatitis B virus [2]) is reported as -5.3 log10CFU/ml and the Activity (PBMC [3]) is reported as “inactive”. The Activity (PBMC [4]) was 61.5, the Activity (PBMC [5]) was 58.9 and the Activity (Homo sapiens [6]) was 15%. The Activity (PBMC [7]) was “Active”, the Activity (Homo sapiens [8]) was 32 pg/mL and the Activity (PBMC [9]) was 63.9. For the same compound, the Activity (Homo sapiens [10]) was “Active”, the Activity (PBMC [11]) was 184.3 and the Activity (Homo sapiens [12]) was “Active”. For the same compound, the Activity (PBMC [13]) was “Active”, the Activity (PBMC [14]) was “inactive” and the Activity (Hepatitis B virus [15]) was 35 IU/ml. For the same compound, the Activity (Homo sapiens [16]) was “Active”, the Activity (PBMC [17]) was “inactive” and the Activity (PBMC [18]) was 18. The Activity (PBMC [19]) was “inactive”.
